According to ChEMBL document CHEMBL4616603, “Luciferase-based HMG-CoA reductase degradation assay for activity and selectivity profiling of oxy(lano)sterols” (Bioorg Med Chem, 2020):
pEC50: −log10 of the molar value. Active and inactive are the calls of the source. The rule behind the calls is not given here.

What was measured:
Assay type in all cases: cell-based
[1] = molecular target: T1, 3-hydroxy-3-methylglutaryl-coenzyme A reductase (Homo sapiens) (UniProt P04035); assay: (§1) Induction of human HMGCR-dCat-ELuc degradation expressed in HEK293 cells assessed as reduction in luciferase activity after 4 hrs by luciferase reporter assay
T1 sequence (whole entry): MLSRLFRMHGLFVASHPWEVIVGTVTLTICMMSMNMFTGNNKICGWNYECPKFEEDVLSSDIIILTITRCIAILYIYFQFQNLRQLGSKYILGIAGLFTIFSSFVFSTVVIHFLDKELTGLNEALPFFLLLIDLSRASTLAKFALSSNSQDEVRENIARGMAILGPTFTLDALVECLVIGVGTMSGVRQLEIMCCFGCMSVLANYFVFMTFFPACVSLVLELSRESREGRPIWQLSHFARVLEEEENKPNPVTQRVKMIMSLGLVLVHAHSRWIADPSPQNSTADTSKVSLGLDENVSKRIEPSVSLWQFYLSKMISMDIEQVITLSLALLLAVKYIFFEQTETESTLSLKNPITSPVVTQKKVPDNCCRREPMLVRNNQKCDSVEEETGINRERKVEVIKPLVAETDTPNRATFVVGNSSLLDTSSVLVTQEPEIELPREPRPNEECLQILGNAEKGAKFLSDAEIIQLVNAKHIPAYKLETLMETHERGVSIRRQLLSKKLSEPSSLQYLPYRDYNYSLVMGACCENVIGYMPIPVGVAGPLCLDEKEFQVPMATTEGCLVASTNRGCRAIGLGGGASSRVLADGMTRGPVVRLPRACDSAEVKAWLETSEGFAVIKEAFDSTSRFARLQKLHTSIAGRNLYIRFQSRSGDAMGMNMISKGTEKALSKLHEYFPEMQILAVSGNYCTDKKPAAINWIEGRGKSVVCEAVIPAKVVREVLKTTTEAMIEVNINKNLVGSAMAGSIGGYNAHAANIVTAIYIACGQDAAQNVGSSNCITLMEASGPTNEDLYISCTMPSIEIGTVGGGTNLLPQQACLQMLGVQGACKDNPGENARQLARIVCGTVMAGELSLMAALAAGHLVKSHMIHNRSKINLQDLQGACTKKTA
In short: (§2)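 HEK293 clone stably expressing HMGCR-dCat-ELuc, kept under 0.4 mg/mL G418 and picked from limiting-dilution clones. Cells exposed to compound for 4 h, then luciferase activity read as a measure of reporter protein level. Compounds came from 10 mM DMSO stocks (ethanol stock for 25HC). SD of triplicate experiments.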

[2] = molecular target: T2, 3-hydroxy-3-methylglutaryl-coenzyme A reductase (Homo sapiens, UniProt P04035); assay: as §1; in short: as §2
T2 sequence (P04035 whole entry): T1 sequence (whole entry)

[3] = molecular target: T3, Sterol regulatory element-binding protein 1 (Homo sapiens) (UniProt P36956); assay: Inhibition of SREBP (unknown origin) expressed in HEK293 cells assessed as reduction in LDLr promotor activity after 24 hrs by luciferase reporter assay
T3 sequence (whole entry): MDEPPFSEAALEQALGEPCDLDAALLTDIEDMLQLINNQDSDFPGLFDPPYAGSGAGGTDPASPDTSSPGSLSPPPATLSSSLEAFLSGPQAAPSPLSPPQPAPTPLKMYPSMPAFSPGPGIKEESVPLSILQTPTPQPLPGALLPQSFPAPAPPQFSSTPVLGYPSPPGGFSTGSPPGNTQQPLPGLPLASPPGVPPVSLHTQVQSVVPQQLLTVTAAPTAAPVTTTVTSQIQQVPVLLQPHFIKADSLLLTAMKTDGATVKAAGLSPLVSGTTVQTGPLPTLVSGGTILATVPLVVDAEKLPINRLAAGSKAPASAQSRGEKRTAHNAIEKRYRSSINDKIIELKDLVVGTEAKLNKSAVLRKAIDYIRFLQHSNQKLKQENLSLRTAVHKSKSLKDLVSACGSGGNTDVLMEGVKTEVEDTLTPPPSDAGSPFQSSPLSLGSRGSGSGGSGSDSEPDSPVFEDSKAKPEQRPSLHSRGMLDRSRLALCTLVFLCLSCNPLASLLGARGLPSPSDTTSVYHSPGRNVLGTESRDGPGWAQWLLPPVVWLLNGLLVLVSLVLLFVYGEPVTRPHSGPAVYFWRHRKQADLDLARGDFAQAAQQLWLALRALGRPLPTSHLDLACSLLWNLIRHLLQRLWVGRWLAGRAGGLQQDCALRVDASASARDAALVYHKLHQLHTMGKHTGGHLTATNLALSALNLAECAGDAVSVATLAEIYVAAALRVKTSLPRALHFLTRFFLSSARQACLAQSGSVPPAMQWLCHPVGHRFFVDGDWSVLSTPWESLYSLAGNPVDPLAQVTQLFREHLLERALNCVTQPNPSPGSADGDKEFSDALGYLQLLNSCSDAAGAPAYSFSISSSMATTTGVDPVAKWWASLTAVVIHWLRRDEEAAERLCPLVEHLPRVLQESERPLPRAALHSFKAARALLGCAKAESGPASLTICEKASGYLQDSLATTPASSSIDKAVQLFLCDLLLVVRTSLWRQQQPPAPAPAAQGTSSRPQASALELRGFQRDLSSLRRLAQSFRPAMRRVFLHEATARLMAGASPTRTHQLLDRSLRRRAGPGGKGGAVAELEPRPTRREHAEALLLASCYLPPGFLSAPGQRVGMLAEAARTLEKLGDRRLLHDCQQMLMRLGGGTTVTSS
In short: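 HEK293 cells transiently co-transfected with pGL4-LDLr-luciferase and pCMV-beta-galactosidase. After 24 h the medium was changed to DMEM with 10% LPDS, compounds were added, and culture continued for 24 h. Luciferase was read and normalized to beta-galactosidase activity. Mean ± SD, n = 3.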

[4] = molecular target: T1, 3-hydroxy-3-methylglutaryl-coenzyme A reductase (Homo sapiens); assay: Induction of human HMGCR-dCat-ELuc degradation expressed in HEK293 cells assessed as reduction in luciferase activity after 8 hrs by luciferase reporter assay
In short: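 Stable HMGCR-dCat-ELuc HEK293 clone (G418 0.4 mg/mL selection) treated for 8 h, then assayed for luciferase activity. In some runs, cells were co-treated with the SQS inhibitor TAK-475 at 10 µM. Mean and SD from biological replicates (n = 4 or 8).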

[5] = molecular target: T1, 3-hydroxy-3-methylglutaryl-coenzyme A reductase (Homo sapiens); assay: Induction of human HMGCR-dCat-ELuc degradation expressed in HEK293 cells assessed as reduction in luciferase activity at 10 uM measured at <4 hrs by luciferase reporter assay
In short: (§3)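 Time-course degradation assay in the stable HMGCR-dCat-ELuc HEK293 line. Compound at 10 µM, alone or together with the VCP inhibitor CB5083 at 10 µM, for the indicated times. Reporter level read by luciferase activity.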

[6] = molecular target: T1, 3-hydroxy-3-methylglutaryl-coenzyme A reductase (Homo sapiens); assay: Induction of human HMGCR-dCat-ELuc degradation expressed in HEK293 cells assessed as reduction in luciferase activity at 10 uM measured at <4 hrs in presence of VCP inhibitor CB5083 by luciferase reporter assay; in short: as §3
[7] = molecular target: T1, 3-hydroxy-3-methylglutaryl-coenzyme A reductase (Homo sapiens); assay: Induction of human HMGCR-dCat-ELuc degradation expressed in HEK293 cells assessed as reduction in luciferase activity measured after 8 hrs in presence of SQS inhibitor TAK-475 by luciferase reporter assay
In short: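 Stable HEK293 HMGCR-dCat-ELuc clone (G418-selected, single clone) was given graded compound concentrations together with 10 µM TAK-475 (SQS inhibitor) for 8 h. The read-out was luciferase activity. Data are mean and SD of biological replicates, n = 4.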

[8] = molecular target: T1, 3-hydroxy-3-methylglutaryl-coenzyme A reductase (Homo sapiens); assay: Induction of human HMGCR-dCat-ELuc degradation expressed in HEK293 cells assessed as reduction in luciferase activity measured after 8 hrs by luciferase reporter assay
In short: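 Stable HEK293 clone expressing HMGCR-dCat-ELuc, selected with 0.4 mg/mL G418 and isolated by limiting dilution. Cells were given graded compound concentrations without TAK-475 for 8 h. HMGCR-dCat-ELuc level was read as luciferase activity. Data are mean and SD.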

In the case of `C[C@H](CCCC(C)(C)O)[C@H]1CC[C@H]2[C@@H]3CC=C4C[C@@H](O)CC[C@]4(C)[C@H]3CC[C@]12C`, the Activity [1] was “Dose-dependent effect”, the pEC50 [2] was 6.20 and the inhibition [3] was “Active”.
With `COc1cccc([C@H]2O[C@H](CC(=O)N3CCC(CC(=O)O)CC3)C(=O)N(CC(C)(C)COC(C)=O)c3ccc(Cl)cc32)c1OC` the Activity [4] was “inactive”.
In the case of `C[C@H](CCCO)[C@H]1CC[C@@]2(C)C3=C(CC[C@]12C)[C@@]1(C)CC[C@H](O)C(C)(C)[C@@H]1CC3`, the Activity [1] was “Active” and the inhibition [3] was “inactive”.
In the case of `CC(C)OP(=O)(OC(C)C)C(Cc1cc(C(C)(C)C)c(O)c(C(C)(C)C)c1)P(=O)(OC(C)C)OC(C)C` [APOMINE], the Activity [5] was “Active”, the Activity [1] was “Dose-dependent effect” and the pEC50 [2] was 6.33. The inhibition [3] was “inactive” and the Activity [6] was “inactive”.
`CC(C)CCC[C@@H](C)[C@H]1CC[C@H]2[C@@H]3C[C@@H](O)[C@@]4(O)C[C@@H](O)CC[C@]4(C)[C@H]3CC[C@]12C` was tested, and the Activity [1] was “Active” and the inhibition [3] was “inactive”.
`CC(C)CCC[C@@H](C)[C@H]1CC[C@H]2[C@@H]3CC=C4C(C)(C)[C@@H](O)CC[C@]4(C)[C@H]3CC[C@]12C` was tested, and the Activity [1] was “inactive” and the inhibition [3] was “inactive”.
In the case of `C[C@H](CCC1OC1(C)C)[C@H]1CC[C@@]2(C)C3=C(CC[C@]12C)[C@@]1(C)CC[C@H](O)C(C)(C)[C@@H]1CC3` (stereo partly drawn), the Activity [1] was “Active” and the inhibition [3] was “Active”.
`CC(C)CCC[C@@H](C)[C@H]1CC[C@@]2(C)C3=C(CC[C@]12C)[C@@]1(C)CC[C@H](O)C(C)(C)[C@@H]1CC3` was tested, and the Activity [1] was “inactive” and the inhibition [3] was “inactive”.
With `C[C@H](CCCC(C)(C)O)[C@H]1CC[C@@]2(C)C3=C(CC[C@]12C)[C@@]1(C)CC[C@H](O)C(C)(C)[C@@H]1CC3` the Activity [1] was “Active” and the inhibition [3] was “Active”.
`C[C@H](CCC(O)C(C)(C)O)[C@H]1CC[C@@]2(C)C3=C(CC[C@]12C)[C@@]1(C)CC[C@H](O)C(C)(C)[C@@H]1CC3` (stereo partly drawn) was tested, and the Activity [1] was “Active” and the inhibition [3] was “Active”.
`C[C@H](CCCC(C)(C)O)[C@H]1CC[C@H]2[C@@H]3C[C@@H](O)[C@@]4(O)C[C@@H](O)CC[C@]4(C)[C@H]3CC[C@]12C` was tested, and the Activity [1] was “Active” and the inhibition [3] was “inactive”.
With `C[C@H](CCCC(C)(C)O)[C@H]1CC[C@H]2[C@@H]3CCC4=CC(=O)CC[C@]4(C)[C@H]3CC[C@]12C` the Activity [1] was “inactive” and the inhibition [3] was “Active”.
In the case of `CC(C)CCC[C@@H](C)[C@H]1CC[C@H]2[C@@H]3CC=C4C[C@@H](O)CC[C@]4(CO)[C@H]3CC[C@]12C`, the Activity [1] was “inactive” and the inhibition [3] was “inactive”.
With `CC(=O)N1CCN(c2ccc(OCC3COC(Cn4ccnc4)(c4ccc(Cl)cc4Cl)O3)cc2)CC1` (stereo not drawn) the Activity [7] was “inactive” and the Activity [8] was “Dose-dependent effect”.
For `CC(C)CCC[C@@H](C)[C@H]1CC[C@@]2(C)C3=C(C(=O)C[C@]12C)[C@@]1(C)CC[C@H](O)C(C)(C)[C@@H]1CC3=O`, the Activity [1] was “Active” and the inhibition [3] was “inactive”.
